Activity calls are given as the source filed them. No cut-off for these calls is given here.
Assays:
[1] = molecular target: 3-(3-hydroxydecanoyloxy)decanoate synthase (Pseudomonas aeruginosa (strain ATCC 15692 / PAO1 / 1C / PRS 101 / LMG12228)) (UniProt Q51559); test: Modulation of Pseudomonas aeruginosa lacZ-fused rhlA expressed in Escherichia coli DH5alpha co-expressing Ptac-rhlR assessed as C4-AHL-induced effect at 0.35 mM after 4 hrs by beta-galactosidase assay relative to control
Summary of the method: (§1)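 rhl reporter: E. coli DH5α carrying pECP61.5 (Ptac-rhlR, PrhlA-lacZ) was grown overnight in LB with ampicillin (100 μg/ml) only, then diluted to OD600 0.150. It was induced with 1 mM IPTG, and 2 μM C4-HSL plus compound or DMSO were added at OD600 1.0. Cultures were shaken 4 h at 37 °C. β-Galactosidase activity was read in Miller units as % of the solvent sample. Triplicates per biological replicate, at least two repeats; paired two-tailed t-test.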

[2] = molecular target: 3-(3-hydroxydecanoyloxy)decanoate synthase (Pseudomonas aeruginosa (strain ATCC 15692 / PAO1 / 1C / PRS 101 / LMG12228)) (UniProt Q51559); test: Modulation of Pseudomonas aeruginosa lacZ-fused rhlA expressed in Escherichia coli DH5alpha co-expressing Ptac-rhlR assessed as C4-AHL-induced effect at 0.17 mM after 4 hrs by beta-galactosidase assay relative to control; summary of the method: as §1
[3] = molecular target: T1, Acyl-homoserine-lactone synthase (Pseudomonas aeruginosa (strain ATCC 15692 / PAO1 / 1C / PRS 101 / LMG12228)) (UniProt P33883); test: Modulation of Pseudomonas aeruginosa lacZ-fused lasI expressed in Escherichia coli DH5alpha co-expressing pBAD-lasR assessed as 3-oxo-C12-AHL-induced effect at 0.52 mM after 3 hrs by beta-galactosidase assay relative to control
T1 sequence (whole entry): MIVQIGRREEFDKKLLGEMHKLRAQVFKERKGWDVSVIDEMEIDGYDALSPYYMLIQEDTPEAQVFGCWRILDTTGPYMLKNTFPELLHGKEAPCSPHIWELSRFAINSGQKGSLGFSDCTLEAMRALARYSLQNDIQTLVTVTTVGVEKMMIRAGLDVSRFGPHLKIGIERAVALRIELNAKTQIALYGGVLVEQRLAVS
Summary of the method: (§2)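 E. coli DH5α carrying pSC11 (PlasI-lacZ translational fusion) and pJN105L (PBAD-lasR) was grown overnight in LB with ampicillin (100 μg/ml) and gentamicin (15 μg/ml), then diluted to OD600 0.150. Arabinose (0.2% w/v), 3-oxo-C12-AHL (2 μM) and test compound or DMSO were added. Cultures were shaken 3 h at 37 °C. β-Galactosidase activity was read in Miller units and expressed as % of the solvent sample. Triplicates per biological replicate, repeated at least twice; paired two-tailed t-test.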

[4] = molecular target: T1, Acyl-homoserine-lactone synthase (Pseudomonas aeruginosa (strain ATCC 15692 / PAO1 / 1C / PRS 101 / LMG12228)); test: Modulation of Pseudomonas aeruginosa lacZ-fused lasI expressed in Escherichia coli DH5alpha co-expressing pBAD-lasR assessed as 3-oxo-C12-AHL-induced effect at 0.35 mM after 3 hrs by beta-galactosidase assay relative to control; summary of the method: as §2
[5] = molecular target: 3-(3-hydroxydecanoyloxy)decanoate synthase (Pseudomonas aeruginosa (strain ATCC 15692 / PAO1 / 1C / PRS 101 / LMG12228)) (UniProt Q51559); test: Modulation of Pseudomonas aeruginosa lacZ-fused rhlA expressed in Escherichia coli DH5alpha co-expressing Ptac-rhlR assessed as C4-AHL-induced effect at 0.52 mM after 4 hrs by beta-galactosidase assay relative to control; summary of the method: as §1
[6] = molecular target: T1, Acyl-homoserine-lactone synthase (Pseudomonas aeruginosa (strain ATCC 15692 / PAO1 / 1C / PRS 101 / LMG12228)); test: Modulation of Pseudomonas aeruginosa lacZ-fused lasI expressed in Escherichia coli DH5alpha co-expressing pBAD-lasR assessed as 3-oxo-C12-AHL-induced effect at 0.69 mM after 3 hrs by beta-galactosidase assay relative to control; summary of the method: as §2
[7] = molecular target: 3-(3-hydroxydecanoyloxy)decanoate synthase (Pseudomonas aeruginosa (strain ATCC 15692 / PAO1 / 1C / PRS 101 / LMG12228)) (UniProt Q51559); test: Modulation of Pseudomonas aeruginosa lacZ-fused rhlA expressed in Escherichia coli DH5alpha co-expressing Ptac-rhlR assessed as C4-AHL-induced effect at 0.69 mM after 4 hrs by beta-galactosidase assay relative to control
Summary of the method: (§3)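 E. coli DH5α carrying pECP61.5 (Ptac-rhlR, PrhlA-lacZ), grown overnight in LB with ampicillin 100 μg/ml and diluted to OD600 0.150. At OD600 1.0, 1 mM IPTG, 2 μM C4-HSL and compound or DMSO were added. Cultures were shaken 4 h at 37 °C, then β-galactosidase was read in Miller units. Activity is % of solvent sample, from triplicates per biological replicate, with at least two repeats.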

[8] = molecular target: T1, Acyl-homoserine-lactone synthase (Pseudomonas aeruginosa (strain ATCC 15692 / PAO1 / 1C / PRS 101 / LMG12228)); test: Modulation of Pseudomonas aeruginosa lacZ-fused lasI expressed in Escherichia coli DH5alpha co-expressing pBAD-lasR assessed as 3-oxo-C12-AHL-induced effect at 0.17 mM after 3 hrs by beta-galactosidase assay relative to control; summary of the method: as §2
[9] = molecular target: T1, Acyl-homoserine-lactone synthase (Pseudomonas aeruginosa (strain ATCC 15692 / PAO1 / 1C / PRS 101 / LMG12228)); test: Modulation of Pseudomonas aeruginosa lacZ-fused lasI expressed in Escherichia coli DH5alpha co-expressing pBAD-lasR assessed as 3-oxo-C12-AHL-induced effect at 0.29 mM after 3 hrs by beta-galactosidase assay relative to control; summary of the method: as §2
[10] = molecular target: T1, Acyl-homoserine-lactone synthase (Pseudomonas aeruginosa (strain ATCC 15692 / PAO1 / 1C / PRS 101 / LMG12228)); test: Modulation of Pseudomonas aeruginosa lacZ-fused lasI expressed in Escherichia coli DH5alpha co-expressing pBAD-lasR assessed as 3-oxo-C12-AHL-induced effect at 0.57 mM after 3 hrs by beta-galactosidase assay relative to control; summary of the method: as §2
[11] = molecular target: 3-(3-hydroxydecanoyloxy)decanoate synthase (Pseudomonas aeruginosa (strain ATCC 15692 / PAO1 / 1C / PRS 101 / LMG12228)) (UniProt Q51559); test: Modulation of Pseudomonas aeruginosa lacZ-fused rhlA expressed in Escherichia coli DH5alpha co-expressing Ptac-rhlR assessed as C4-AHL-induced effect at 0.57 mM after 4 hrs by beta-galactosidase assay relative to control; summary of the method: as §1
[12] = molecular target: 3-(3-hydroxydecanoyloxy)decanoate synthase (Pseudomonas aeruginosa (strain ATCC 15692 / PAO1 / 1C / PRS 101 / LMG12228)) (UniProt Q51559); test: Modulation of Pseudomonas aeruginosa lacZ-fused rhlA expressed in Escherichia coli DH5alpha co-expressing Ptac-rhlR assessed as C4-AHL-induced effect at 0.86 mM after 4 hrs by beta-galactosidase assay relative to control; summary of the method: as §3
[13] = molecular target: T1, Acyl-homoserine-lactone synthase (Pseudomonas aeruginosa (strain ATCC 15692 / PAO1 / 1C / PRS 101 / LMG12228)); test: Modulation of Pseudomonas aeruginosa lacZ-fused lasI expressed in Escherichia coli DH5alpha co-expressing pBAD-lasR at 0.29 to 0.86 mM after 3 hrs by beta-galactosidase assay relative to control; summary of the method: as §2
[14] = molecular target: 3-(3-hydroxydecanoyloxy)decanoate synthase (Pseudomonas aeruginosa (strain ATCC 15692 / PAO1 / 1C / PRS 101 / LMG12228)) (UniProt Q51559); test: Modulation of Pseudomonas aeruginosa lacZ-fused rhlA expressed in Escherichia coli DH5alpha co-expressing Ptac-rhlR assessed as C4-AHL-induced effect at 0.29 mM after 4 hrs by beta-galactosidase assay relative to control; summary of the method: as §1
[15] = molecular target: T1, Acyl-homoserine-lactone synthase (Pseudomonas aeruginosa (strain ATCC 15692 / PAO1 / 1C / PRS 101 / LMG12228)); test: Modulation of Pseudomonas aeruginosa lacZ-fused lasI expressed in Escherichia coli DH5alpha co-expressing pBAD-lasR assessed as 3-oxo-C12-AHL-induced effect at 1.14 mM after 3 hrs by beta-galactosidase assay relative to control; summary of the method: as §2
[16] = molecular target: 3-(3-hydroxydecanoyloxy)decanoate synthase (Pseudomonas aeruginosa (strain ATCC 15692 / PAO1 / 1C / PRS 101 / LMG12228)) (UniProt Q51559); test: Modulation of Pseudomonas aeruginosa lacZ-fused rhlA expressed in Escherichia coli DH5alpha co-expressing Ptac-rhlR assessed as C4-AHL-induced effect at 1.14 mM after 4 hrs by beta-galactosidase assay relative to control; summary of the method: as §3
[17] = molecular target: T1, Acyl-homoserine-lactone synthase (Pseudomonas aeruginosa (strain ATCC 15692 / PAO1 / 1C / PRS 101 / LMG12228)); test: Modulation of Pseudomonas aeruginosa lacZ-fused lasI expressed in Escherichia coli DH5alpha co-expressing pBAD-lasR assessed as 3-oxo-C12-AHL-induced effect at 0.86 mM after 3 hrs by beta-galactosidase assay relative to control; summary of the method: as §2

Row | Activity [1] [%] | Activity [2] [%] | Activity [3] [%] | Activity [4] [%] | Activity [5] [%] | Activity [6] [%] | Activity [7] [%] | Activity [8] [%] | Activity [9] [%] | Activity [10] [%] | Activity [11] [%] | Activity [12] [%] | Activity [13] | Activity [14] [%] | Activity [15] [%] | Activity [16] [%] | Activity [17] [%] | SMILES
1 | 117 | 106 | 80 | 87 | 115 | 63 | 135 | 93 |  |  |  |  |  |  |  |  |  | CCCCCCCCCSC[C@H]1NC(=O)[C@H](O)[C@@H]1O
2 |  |  |  |  |  |  |  |  | 228 | 115 | 138 | 41 | inactive | 121 | 11 | 9 | 31 | CCCSC[C@@H]1CCC(O)N1 (mixture of isomers)
